Calls of active or inactive are those of the source. The rule behind the calls is not given here.
Columns and labels:
[1] = test system: HT-29; test: Cytotoxicity against human HT-29 cells at 30 uM after 96 hrs by sulforhodamine B assay; format: functional, cell-based
In short: (§1)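 Growth inhibition at the highest tested concentration, 30 µM, after 96 h exposure in 96-well plates. Read by SRB staining as % viable cells relative to untreated controls, from at least three independent experiments.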

[2] = test system: A549; test: Cytotoxicity against human A549 cells at 30 uM after 96 hrs by sulforhodamine B assay; format: functional, cell-based; in short: as §1
[3] = test system: SW-1736; test: Cytotoxicity against human SW1736 cells at 30 uM after 96 hrs by sulforhodamine B assay; format: functional, cell-based; in short: as §1
[4] = test system: FaDu; test: Cytotoxicity against human FADU cells at 30 uM after 96 hrs by sulforhodamine B assay; format: functional, cell-based; in short: as §1
[5] = test system: A-431; test: Cytotoxicity against human A431 cells at 30 uM after 96 hrs by sulforhodamine B assay; format: functional, cell-based; in short: as §1
[6] = test system: 518A2; test: Cytotoxicity against human 518A2 cells at 30 uM after 96 hrs by sulforhodamine B assay; format: functional, cell-based; in short: as §1
[7] = test system: MCF7; test: Cytotoxicity against human MCF7 cells at 30 uM after 96 hrs by sulforhodamine B assay; format: functional, cell-based; in short: as §1
[8] = test system: A2780; test: Cytotoxicity against human A2780 cells at 30 uM after 96 hrs by sulforhodamine B assay; format: functional, cell-based; in short: as §1
[9] = test system: HCT-8; test: Cytotoxicity against human HCT8 cells at 30 uM after 96 hrs by sulforhodamine B assay; format: functional, cell-based; in short: as §1
[10] = test system: SW480; test: Cytotoxicity against human SW480 cells at 30 uM after 96 hrs by sulforhodamine B assay; format: functional, cell-based; in short: as §1
[11] = test system: HCT-116; test: Cytotoxicity against human HCT116 cells at 30 uM after 96 hrs by sulforhodamine B assay; format: functional, cell-based; in short: as §1
[12] = test system: DLD-1; test: Cytotoxicity against human DLD1 cells at 30 uM after 96 hrs by sulforhodamine B assay; format: functional, cell-based; in short: as §1
[13] = species on record: Homo sapiens; test: Cytotoxicity against human liposarcoma cells at 30 uM after 96 hrs by sulforhodamine B assay; format: functional, cell-based; in short: as §1
[14] = test system: A253; test: Cytotoxicity against human A253 cells at 30 uM after 96 hrs by sulforhodamine B assay; format: functional, cell-based; in short: as §1
[15] = test system: 8505C; test: Cytotoxicity against human 8505C cells at 30 uM after 96 hrs by sulforhodamine B assay; format: functional, cell-based; in short: as §1
[16] = test system: A2780; test: Cytotoxicity against human A2780 cells after 96 hrs by sulforhodamine B assay; format: functional, cell-based; details: A2780, 96 h
In short: (§2)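 Human tumour cell lines in 96-well plates, exposed to test compounds for 96 h, then read by colorimetric sulforhodamine B staining. Viable cells are expressed as % of untreated controls. IC50 is taken from dose–response curves, top concentration 30 µM, as the mean of at least three independent experiments (variation generally 10%). Compounds are given as DMSO solutions or as an aqueous liposomal formulation.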

[17] = test system: 8505C; test: Cytotoxicity against human 8505C cells after 96 hrs by sulforhodamine B assay; format: functional, cell-based; in short: as §2
[18] = Cytotoxicity against human liposarcoma cells after 96 hrs by sulforhodamine B assay; format: functional, cell-based; in short: as §2
[19] = Cytotoxicity against human A253 cells after 96 hrs by sulforhodamine B assay; format: functional, cell-based; details: A253, 96 h; in short: as §2
[20] = test system: FaDu; test: Cytotoxicity against human FADU cells after 96 hrs by sulforhodamine B assay; format: functional, cell-based; in short: as §2
[21] = test system: SW480; test: Cytotoxicity against human SW480 cells after 96 hrs by sulforhodamine B assay; format: functional, cell-based; details: SW480, 96 h; in short: as §2
[22] = test system: A549; test: Cytotoxicity against human A549 cells after 96 hrs by sulforhodamine B assay; format: functional, cell-based; details: A549, 96 h; in short: as §2
[23] = test system: HCT-116; test: Cytotoxicity against human HCT116 cells after 96 hrs by sulforhodamine B assay; format: functional, cell-based; details: HCT-116, 96 h; in short: as §2
[24] = test system: A-431; test: Cytotoxicity against human A431 cells after 96 hrs by sulforhodamine B assay; format: functional, cell-based; details: A-431, 96 h; in short: as §2
[25] = test system: HT-29; test: Cytotoxicity against human HT-29 cells after 96 hrs by sulforhodamine B assay; format: functional, cell-based; details: HT-29, 96 h; in short: as §2
[26] = test system: SW-1736; test: Cytotoxicity against human SW1736 cells after 96 hrs by sulforhodamine B assay; format: functional, cell-based; details: SW-1736, 96 h; in short: as §2
[27] = test system: MCF7; test: Cytotoxicity against human MCF7 cells after 96 hrs by sulforhodamine B assay; format: functional, cell-based; details: MCF7, 96 h; in short: as §2
[28] = test system: HCT-8; test: Cytotoxicity against human HCT8 cells after 96 hrs by sulforhodamine B assay; format: functional, cell-based; details: HCT-8, 96 h; in short: as §2
[29] = Cytotoxicity against human 518A2 cells after 96 hrs by sulforhodamine B assay; format: functional, cell-based; details: 518A2, 96 h; in short: as §2
[30] = test system: DLD-1; test: Cytotoxicity against human DLD1 cells after 96 hrs by sulforhodamine B assay; format: functional, cell-based; details: DLD-1, 96 h; in short: as §2
[31] = test system: A2780; test: Induction of apoptosis in human A2780 cells assessed as floating cells at IC90 concentration after 24 hrs by Trypan blue exclusion test; format: functional, cell-based
In short: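 A2780 ovarian cancer cells treated for 24 h. Floating cells are collected and scored by trypan-blue exclusion: apoptotic cells exclude the dye, necrotic cells stain blue.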

[32] = test system: A2780 (Homo sapiens); test: Induction of apoptosis in human A2780 cells assessed as floating cells at IC90 concentration after 24 hrs by Trypan blue exclusion test
[33] = test system: SW480; test: Induction of apoptosis in human SW480 cells assessed as DNA ladder formation at IC90 concentration after 24 hrs by DNA gel electrophoresis analysis; format: functional, cell-based
In short: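 SW480 colon cancer cells treated for 24 h. Floating cells are collected, and DNA is analysed by gel electrophoresis for endonuclease-generated fragment laddering.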

[34] = test system: SW480 (Homo sapiens); test: Induction of apoptosis in human SW480 cells assessed as DNA ladder formation at IC90 concentration after 24 hrs by DNA gel electrophoresis analysis

Structure (SMILES): C=C(C)[C@@H]1CC[C@]2(C(=O)C#CC(=O)OC)CC[C@]3(C)[C@H](CC[C@@H]4[C@@]5(C)CC[C@H](OC(C)=O)C(C)(C)[C@@H]5CC[C@]43C)[C@@H]12
- inhibition [1]: inactive
- inhibition [2]: inactive
- inhibition [3]: inactive
- inhibition [4]: inactive
- inhibition [5]: inactive
- inhibition [6]: inactive
- inhibition [7]: inactive
- inhibition [8]: inactive
- inhibition [9]: inactive
- inhibition [10]: inactive
- inhibition [11]: inactive
- inhibition [12]: inactive
- inhibition [13]: inactive
- inhibition [14]: inactive
- inhibition [15]: inactive

Structure (SMILES): C=C(C)[C@@H]1CC[C@]2([C@H](O)C#Cc3ccccc3)CC[C@]3(C)[C@H](CC[C@@H]4[C@@]5(C)CC[C@H](OC(C)=O)C(C)(C)[C@@H]5CC[C@]43C)[C@@H]12
- inhibition [1]: inactive
- inhibition [2]: inactive
- inhibition [3]: inactive
- inhibition [4]: inactive
- inhibition [5]: inactive
- inhibition [6]: inactive
- inhibition [7]: inactive
- inhibition [8]: inactive
- inhibition [9]: inactive
- inhibition [10]: inactive
- inhibition [11]: inactive
- inhibition [12]: inactive
- inhibition [13]: inactive
- inhibition [14]: inactive
- inhibition [15]: inactive

Structure (SMILES): C=C(C)[C@@H]1CC[C@]2([C@H](O)c3c(C(=O)OCC)n[nH]c3C(=O)OC)CC[C@]3(C)[C@H](CC[C@@H]4[C@@]5(C)CC[C@H](OC(C)=O)C(C)(C)[C@@H]5CC[C@]43C)[C@@H]12
- IC50 [16]: 13.2 µM
- IC50 [17]: 12 µM
- IC50 [18]: 14 µM
- IC50 [19]: 13.2 µM
- IC50 [20]: 13.9 µM
- IC50 [21]: 11.4 µM
- IC50 [22]: 18.2 µM
- IC50 [23]: 14 µM
- IC50 [24]: 11.7 µM
- inhibition [12]: inactive
- IC50 [25]: 17 µM
- IC50 [26]: 19.2 µM
- IC50 [27]: 11.3 µM
- IC50 [28]: 13.4 µM
- IC50 [29]: 16.4 µM

Structure (SMILES): C=C(C)[C@@H]1CC[C@]2([C@H](O)c3nn[nH]c3C(=O)OC)CC[C@]3(C)[C@H](CC[C@@H]4[C@@]5(C)CC[C@H](OC(C)=O)C(C)(C)[C@@H]5CC[C@]43C)[C@@H]12
- IC50 [16]: 13.4 µM
- IC50 [17]: 15.4 µM
- IC50 [18]: 18.2 µM
- IC50 [19]: 10.3 µM
- IC50 [20]: 15.1 µM
- IC50 [21]: 14.7 µM
- IC50 [22]: 17.3 µM
- IC50 [23]: 15.6 µM
- IC50 [30]: 15.5 µM
- IC50 [24]: 16.6 µM
- IC50 [25]: 18.2 µM
- IC50 [26]: 11.8 µM
- IC50 [27]: 14.8 µM
- IC50 [28]: 13.9 µM
- IC50 [29]: 14.8 µM

Structure (SMILES): C=C(C)[C@@H]1CC[C@]2([C@@H]3OC(=O)C=C3N(C)C)CC[C@]3(C)[C@H](CC[C@@H]4[C@@]5(C)CC[C@H](OC(C)=O)C(C)(C)[C@@H]5CC[C@]43C)[C@@H]12
- Activity [31]: Active
- IC50 [16]: 2.6 µM
- IC50 [17]: 3.1 µM
- IC50 [18]: 5.3 µM
- Activity [32]: Active
- Activity [33]: Active
- IC50 [19]: 4.9 µM
- IC50 [20]: 3.8 µM
- IC50 [21]: 2.2 µM
- IC50 [22]: 6.1 µM
- IC50 [23]: 3.2 µM
- IC50 [30]: 3.6 µM
- IC50 [24]: 3.3 µM
- Activity [34]: Active
- IC50 [25]: 5.7 µM
- IC50 [26]: 2.9 µM
- IC50 [27]: 6.9 µM
- IC50 [28]: 1.7 µM
- IC50 [29]: 4.8 µM

Structure (SMILES): C=C(C)[C@@H]1CC[C@]2([C@H](O)C#CC(=O)OC)CC[C@]3(C)[C@H](CC[C@@H]4[C@@]5(C)CC[C@H](OC(C)=O)C(C)(C)[C@@H]5CC[C@]43C)[C@@H]12
- Activity [31]: Active
- IC50 [18]: 4.2 µM
- Activity [32]: Active
- Activity [33]: Active
- IC50 [19]: 2.7 µM
- Activity [34]: Active
- IC50 [29]: 5.9 µM

Structure (SMILES): C=C(C)[C@@H]1CC[C@]2([C@H](O)/C=C\CO)CC[C@]3(C)[C@H](CC[C@@H]4[C@@]5(C)CC[C@H](OC(C)=O)C(C)(C)[C@@H]5CC[C@]43C)[C@@H]12
- IC50 [16]: 12.6 µM
- IC50 [17]: 17.8 µM
- IC50 [18]: 18.5 µM
- IC50 [19]: 14.8 µM
- IC50 [20]: 10.7 µM
- IC50 [21]: 17.9 µM
- IC50 [22]: 12.8 µM
- IC50 [23]: 10.5 µM
- IC50 [30]: 12.3 µM
- IC50 [24]: 12.4 µM
- IC50 [25]: 15.9 µM
- IC50 [26]: 9 µM
- IC50 [27]: 19.4 µM
- IC50 [28]: 10.1 µM
- IC50 [29]: 20.4 µM
